MCL1-BIM inh = inhibitors of human MCL1 binding to BIM-BH3 peptide; AID 2057; GST-MCL1 / FITC-Bim-BH3 fluorescence polarization; actives 0.68% (n = 320,000); inhibition, % at 10.9 µM; Q07820;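 active = inhibition above the mean inhibition of all tested compounds plus 3 SD, set per campaign, cut at about 40% in these data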;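 also: 0% = DMSO wells and 100% = unlabeled Bim-BH3 peptide control; higher means more loss of mP so more displacement of Bim peptide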
Mcl1-Noxa inh = disrupts binding of human Mcl-1 to Noxa peptide; actives 1.5% (n = 220,000); TR-FRET Mcl-1/Noxa peptide binding, 2 h; inhibition, % at 21.7 µM;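 active = compounds that cut the protein-peptide binding signal by more than 50% relative to plate controls in a single-dose test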;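 also: His-tagged Mcl-1 with rhodamine Noxa BH3 peptide and terbium anti-His antibody; 0% = Mcl-1 plus Noxa peptide wells and 100% = peptide-only wells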
RBBP9 inhibitor = blocks human serine hydrolase RBBP9. recombinant RBBP9, FP-Rh probe fluorescence polarization. O75884. actives 0.2% (n = 220,000). inhibition, % at 7.94 µM. AID 1515;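 active = inhibition above the campaign mean of all tested compounds plus 3 SD, cut at about 14% in these data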;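 also: plate controls were DMSO wells with RBBP9 for no effect and wells lacking RBBP9 protein for full effect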
Target sequence (O75884 whole entry, looked up): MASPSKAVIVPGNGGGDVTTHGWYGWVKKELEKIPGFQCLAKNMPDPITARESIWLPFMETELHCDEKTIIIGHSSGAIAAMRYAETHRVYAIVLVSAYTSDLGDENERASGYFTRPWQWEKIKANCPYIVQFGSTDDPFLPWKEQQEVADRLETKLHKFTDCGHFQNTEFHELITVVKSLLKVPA
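Controls: DMSO-treated enzyme wells and wells lacking RBBP9 | Material: RBBP9 protein | Technique: Fluorescence polarization | Replication: Single well per compound, no replicates | Buffer or medium: Tris-NaCl-Pluronic buffer, pH 8.0 | Timing: 30 min compound preincubation, 45 min probe labeling, 25 °C | Read-out basis: Percent inhibition from mP, scaled between DMSO and no-protein wells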
Mcl1 Bid PPI = disrupts binding of human Mcl-1 to Bid peptide | Q07820 | TR-FRET Mcl-1/Bid-Dy647 peptide binding, 1536-well | inhibition, % at 21.7 µM | actives 0.97% (n = 220,000) | AID 1021;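 active = compounds that cut the binding signal by more than half at the single screening dose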;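 also: His-tagged Mcl-1 with europium anti-His antibody binding Bid BH3 peptide; 0% = Mcl-1 plus peptide wells and 100% = peptide-only wells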
EBV gp42 block = blocks Epstein-Barr virus glycoprotein 42 binding | Q1HVG2 | Fluorescence polarization binding assay, mP read-out | inhibition, % (tested at 21.74 µM) | actives 0.42% (n = 220,000) | AID 1085; in the data active = inhibition above about 50%
Target sequence (Q1HVG2 whole entry, looked up): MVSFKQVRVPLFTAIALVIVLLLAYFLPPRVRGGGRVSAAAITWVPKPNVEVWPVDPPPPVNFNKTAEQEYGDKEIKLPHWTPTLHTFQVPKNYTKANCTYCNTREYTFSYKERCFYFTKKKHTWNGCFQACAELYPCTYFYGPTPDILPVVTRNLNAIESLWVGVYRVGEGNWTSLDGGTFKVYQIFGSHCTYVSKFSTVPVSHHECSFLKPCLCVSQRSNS
Mcl-1 Bim block = disrupts Bim peptide binding to human Mcl-1; Q07820; inhibition, % at 10 µM; actives 0.1% (n = 190,000); AID 1009; Bead-based flow cytometry, Bim peptide-Mcl-1 binding; in the data active = inhibition above about 40%;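 also: 0% = no compound tracer wells and 100% = peptide blocker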
BCLXL inh confirm = counter-screen for MCL1 inhibitors: confirmation of human Bcl-xL inhibitors | inhibition, % at 10.9 µM | actives 54% (n = 1,700) | GST-Bcl-xL / FITC-Bim BH3 peptide FP binding | shares compounds with MCL1-BIM inh;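 active = inhibition above a cutoff equal to the mean inhibition of all tested compounds plus 3 SD, cut at about 30% in these data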;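 also: 0% = DMSO wells and 100% = unlabeled Bim BH3 control peptide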
Target sequence (Q07817 whole entry, looked up): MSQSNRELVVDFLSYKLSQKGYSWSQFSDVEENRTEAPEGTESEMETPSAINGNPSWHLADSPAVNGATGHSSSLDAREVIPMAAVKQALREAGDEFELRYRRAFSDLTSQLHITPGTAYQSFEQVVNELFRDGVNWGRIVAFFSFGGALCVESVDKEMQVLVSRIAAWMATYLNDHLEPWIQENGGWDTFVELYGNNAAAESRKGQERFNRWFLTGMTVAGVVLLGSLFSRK
MCL1 BIM confirm = MCL1-BIM-BH3 interaction inhibition, confirmation | shares compounds with MCL1-BIM inh | GST-MCL1 / FITC-Bim-BH3 fluorescence polarization | inhibition, % at 10.9 µM | actives 61% (n = 1,700);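 active = inhibition above the average of all tested compounds plus 3 SD, cut at about 40% in these data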;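 also: 0% = DMSO wells and 100% = unlabeled Bim-BH3 control peptide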
Numbers without * were called inactive; nt = no result given. A selection: hits, their analogues and other compounds. The true share with any hit is near 2.2%.

SMILES | MCL1-BIM inh | Mcl1-Noxa inh | RBBP9 inhibitor | Mcl1 Bid PPI | EBV gp42 block | Mcl-1 Bim block | BCLXL inh confirm | MCL1 BIM confirm
Cc1nc(N(C)C)c2sc(=S)n(Cc3ccccc3)c2n1 | 3.1 | 4.8 | -9.0 | -20.9 | -0.1 | 7.0 | nt | nt
O=C1c2cccc3cc([N+](=O)[O-])cc(c23)C(=O)N1/N=C/c1ccc(O)cc1O | 61.2* | 89.6* | -1.0 | 97.8* | 95.7* | nt | 27.4 | 30.7
C(=N\N1CCOCC1)/c1cn(-c2ccccc2)nc1-c1ccccc1 | -2.4 | -6.6 | 0.8 | -46.2 | -24.5 | -1.0 | nt | nt
Oc1c(Br)cc(Br)cc1C=Nc1cccc2ncccc12 | 72.6* | nt | nt | nt | nt | nt | 42.6* | 54.5*
Cc1cccc(-n2c(SCC(=O)NCC3CCCO3)nc3ccccc3c2=O)c1C (configuration not stated) | 0.2 | nt | nt | nt | nt | nt | nt | nt
Cc1csc(SC(C)c2nc3scc(-c4ccccc4)c3c(=O)[nH]2)n1 (configuration not stated) | -3.1 | -8.7 | 7.3 | -20.7 | -10.2 | nt | nt | nt
CCn1nc(-c2ccccc2)c2nc3ccccc3nc21 | 100.7* | 6.7 | -5.5 | -10.2 | 92.6* | -2.0 | 137.4* | 139.6*
Cc1cc(-c2ccco2)c(C#N)c2nc3ccccc3n12 | 128.2* | nt | -4.0 | nt | nt | 4.0 | 126.9* | 173.4*
Cc1ccc(C)n1Cc1ccc(C(=O)O)cc1 | 92.2* | 61.6* | -1.3 | -18.8 | 6.7 | 0.0 | 36.2* | 110.1*
Cc1ccc2sc(N(CCCN(C)C)C(=O)CCS(=O)(=O)c3ccccc3)nc2c1C | 8.3 | nt | nt | nt | nt | nt | nt | nt
N#CC1=C(N)C(C#N)(C#N)C(c2cccnc2)C2CC(c3ccccc3)CC=C12 (configuration not stated) | 135.2* | 7.1 | -7.3 | -18.6 | 22.9 | -3.0 | 10.7 | 14.0
Cc1onc(-c2c(Cl)cccc2Cl)c1C(N)=O | 12.5 | -2.6 | -4.5 | -7.9 | -1.8 | 0.0 | nt | nt
CCOc1ccc(NC(=O)NCC2CCN(c3ccc(OC)cc3)C2)cc1 (configuration not stated) | 7.7 | -7.0 | 5.0 | -9.6 | -0.8 | -4.0 | nt | nt
CC(NC(=O)c1cc2sccc2n1C)c1ccc2c(c1)OCCO2 (configuration not stated) | 178.2* | 32.4 | 0.7 | 7.6 | -15.1 | -3.0 | 1.1 | 3.7
COc1ccc(OCC(O)CNC(=O)c2ccc(OC)cc2)cc1 (configuration not stated) | 44.5* | 4.9 | -1.2 | -9.2 | -6.3 | 0.0 | 4.8 | 6.9
Cn1c(SCCC#N)nnc1-c1ccc(F)cc1 | 12.9 | 3.8 | 6.5 | -33.6 | -1.2 | -2.0 | nt | nt
N#CC1=C(N)C(C#N)(C#N)C(c2ccc[nH]2)C2CCCC=C12 (configuration not stated) | 72.4* | 8.5 | 8.2 | -22.8 | 8.3 | 0.0 | 38.9* | 26.9
CCN(CC)CCN1C(=O)c2cccc3cc(N)cc(c23)C1=O | 157.7* | -24.7 | 4.8 | -42.9 | 101.2* | nt | 128.1* | 166.2*
O=S(=O)(NCC1CC1)c1cccc(S(=O)(=O)N2CCCC2)c1 | 1.4 | 1.7 | 4.7 | -12.7 | -5.5 | -5.0 | nt | nt
COC1CCN(C(=O)CC2C(=O)NCCN2CC(C)(C)C)CC1 (configuration not stated) | 50.2* | 1.6 | -1.8 | -169.5 | -3.5 | 0.0 | 9.9 | 19.3
COc1cc(C(=O)OCCN2CCCCC2)ccc1O | 6.1 | 13.4 | -4.9 | -67.0 | 7.9 | -5.0 | nt | nt
CCN(CC)S(=O)(=O)c1cccc(C(=O)N/N=C2\CCCC(=O)C2)c1 | 55.9* | -1.1 | -5.5 | -36.1 | 4.8 | nt | 8.4 | 12.7
Cc1cccc(NS(=O)(=O)c2ccc(C(=O)N3CCCCCC3)cc2)c1C | 1.8 | nt | nt | nt | nt | nt | nt | nt
CC(=O)Oc1cccc(/C=c2\sc3nc(-c4ccco4)nn3c2=O)c1 | 25.0 | 28.8 | 5.3 | -30.1 | -16.1 | -4.0 | nt | nt
COc1cccc(CNC(=O)COC(=O)/C(C#N)=C/c2ccc(N(C)C)cc2)c1 | 136.5* | nt | nt | nt | nt | nt | 89.2* | 116.1*
SMILES | MCL1-BIM inh | Mcl1-Noxa inh | RBBP9 inhibitor | Mcl1 Bid PPI | EBV gp42 block | Mcl-1 Bim block | BCLXL inh confirm | MCL1 BIM confirm
CCCCC1=CC2=CC(=O)C(C)(OC(=O)c3ccc(Cl)nc3)C(=O)C2=CO1 (configuration not stated) | 65.6* | nt | nt | nt | nt | nt | 47.9* | 64.7*
N#CC1=C(N)C2=CCCC[C@H]2[C@H](c2cccc(F)c2)C1(C#N)C#N | 45.0* | 24.4 | -5.2 | -55.7 | 29.0 | -7.0 | 24.0 | 24.7
COC(C(=O)Nc1ccnn1C1CCN(Cc2ccccn2)CC1)c1ccccc1 (configuration not stated) | 15.7 | nt | nt | nt | nt | nt | nt | nt
COc1ccc(-n2cccc2/C=C2\C(=N)N3N=C(c4ccco4)SC3=NC2=O)cc1 | 66.4* | 86.9* | -11.2 | 81.5* | 75.7* | 2.0 | 27.8 | 80.9*
COC(=O)C(C)NC(=O)c1cn(-c2ccccc2OC)c(=O)c2ccccc12 (configuration not stated) | -2.2 | nt | nt | nt | nt | nt | nt | nt
COC(=O)CCCC1=CC2=CC(=O)C(C)(OC(=O)c3ccco3)C(=O)C2=CO1 (configuration not stated) | 87.8* | nt | nt | nt | nt | nt | 75.0* | 109.7*
N#Cc1c(SCC(=O)N2CCOCC2)nsc1SCC(=O)N1CCOCC1 | 76.1* | 0.9 | 4.6 | 2.8 | -1.9 | -3.0 | 9.3 | 12.0
Cn1nc(-c2ccccc2)cc1NS(=O)(=O)c1ccccc1 | -3.8 | -1.8 | 1.0 | -3.6 | -9.3 | nt | nt | nt
O=C(NCc1csc(-c2ccccc2)n1)c1cc(F)cc2c1OCOC2 | 1.5 | -6.4 | -10.8 | -18.9 | -10.0 | nt | nt | nt
O=S(=O)(O)c1cc(O)c2c(O)c(N=Nc3cc(Cl)ccc3O)c(S(=O)(=O)O)cc2c1 | 56.1* | nt | nt | nt | nt | nt | 35.9* | 57.4*
O=C1c2cccc(O)c2C(=O)c2c(O)cc(CO)cc21 | 100.0* | nt | nt | nt | nt | nt | 80.7* | 99.8*
CN1CCN(C2=C(Cl)C(=O)N(CCc3ccccc3)C2=O)CC1 | 54.4* | 2.2 | -1.8 | -19.9 | 7.9 | 0.0 | 20.1 | 30.2
CCCOc1ncnc2c1[nH]c1ccc(OC)cc12 | 0.1 | 11.6 | 1.7 | -2.1 | -17.2 | nt | nt | nt
O=C(Nc1ccnn1C1CCN(Cc2cccc(OCCO)c2)CC1)c1cccc(F)c1 | -6.8 | nt | nt | nt | nt | nt | nt | nt
CCCOc1ccc(/C=c2\sc3nc(-c4ccco4)nn3c2=O)cc1OCC | 17.4 | 11.5 | -4.0 | -12.5 | 36.0 | -4.0 | nt | nt
COc1cc2cccc(OC)c(=O)c2c(OC)c1OC | 1.8 | 6.9 | -1.3 | -13.8 | -1.9 | 4.0 | nt | nt
O=C(O)c1ccccc1N=Nc1ccc(O)cc1 | 63.5* | nt | nt | nt | nt | nt | 51.9* | 59.8*
C/C=C/COC(=O)C1=C(C)NC(=O)NC1c1ccc2c(c1)OCO2 (configuration not stated) | 4.1 | nt | nt | nt | nt | nt | nt | nt
O=C(O)C1Cc2c([nH]c3ccccc23)C(c2ccc3c(c2)OCO3)N1 (configuration not stated) | 58.9* | 8.4 | -5.5 | -32.1 | -9.6 | 0.0 | 11.7 | 9.1
CCOc1cccc(OCCOCCN(C)Cc2ccccc2)c1 | 3.6 | -5.9 | -6.4 | -23.4 | -19.6 | 5.0 | nt | nt
Cc1ccccc1N=C(N)Nc1ccccc1C | 70.7* | nt | nt | nt | nt | nt | 63.1* | 84.7*
Cc1cc(C)n(Cc2ccc(NC(=O)c3c([N+](=O)[O-])c(C)nn3C)cc2)n1 | -3.6 | -5.8 | -5.2 | -15.4 | -14.7 | 0.0 | nt | nt

Screening data: PubChem, several laboratories
